NSD2 inh: inhibitors of human histone methyltransferase NSD2; O96028; NSD2 peptide methylation, AlphaScreen, 120 min; inhibition, % at 12.5 µM; hit rate 0.54% among 310,000; in the data active = inhibition above about 50%
Target sequence (O96028 whole entry, looked up): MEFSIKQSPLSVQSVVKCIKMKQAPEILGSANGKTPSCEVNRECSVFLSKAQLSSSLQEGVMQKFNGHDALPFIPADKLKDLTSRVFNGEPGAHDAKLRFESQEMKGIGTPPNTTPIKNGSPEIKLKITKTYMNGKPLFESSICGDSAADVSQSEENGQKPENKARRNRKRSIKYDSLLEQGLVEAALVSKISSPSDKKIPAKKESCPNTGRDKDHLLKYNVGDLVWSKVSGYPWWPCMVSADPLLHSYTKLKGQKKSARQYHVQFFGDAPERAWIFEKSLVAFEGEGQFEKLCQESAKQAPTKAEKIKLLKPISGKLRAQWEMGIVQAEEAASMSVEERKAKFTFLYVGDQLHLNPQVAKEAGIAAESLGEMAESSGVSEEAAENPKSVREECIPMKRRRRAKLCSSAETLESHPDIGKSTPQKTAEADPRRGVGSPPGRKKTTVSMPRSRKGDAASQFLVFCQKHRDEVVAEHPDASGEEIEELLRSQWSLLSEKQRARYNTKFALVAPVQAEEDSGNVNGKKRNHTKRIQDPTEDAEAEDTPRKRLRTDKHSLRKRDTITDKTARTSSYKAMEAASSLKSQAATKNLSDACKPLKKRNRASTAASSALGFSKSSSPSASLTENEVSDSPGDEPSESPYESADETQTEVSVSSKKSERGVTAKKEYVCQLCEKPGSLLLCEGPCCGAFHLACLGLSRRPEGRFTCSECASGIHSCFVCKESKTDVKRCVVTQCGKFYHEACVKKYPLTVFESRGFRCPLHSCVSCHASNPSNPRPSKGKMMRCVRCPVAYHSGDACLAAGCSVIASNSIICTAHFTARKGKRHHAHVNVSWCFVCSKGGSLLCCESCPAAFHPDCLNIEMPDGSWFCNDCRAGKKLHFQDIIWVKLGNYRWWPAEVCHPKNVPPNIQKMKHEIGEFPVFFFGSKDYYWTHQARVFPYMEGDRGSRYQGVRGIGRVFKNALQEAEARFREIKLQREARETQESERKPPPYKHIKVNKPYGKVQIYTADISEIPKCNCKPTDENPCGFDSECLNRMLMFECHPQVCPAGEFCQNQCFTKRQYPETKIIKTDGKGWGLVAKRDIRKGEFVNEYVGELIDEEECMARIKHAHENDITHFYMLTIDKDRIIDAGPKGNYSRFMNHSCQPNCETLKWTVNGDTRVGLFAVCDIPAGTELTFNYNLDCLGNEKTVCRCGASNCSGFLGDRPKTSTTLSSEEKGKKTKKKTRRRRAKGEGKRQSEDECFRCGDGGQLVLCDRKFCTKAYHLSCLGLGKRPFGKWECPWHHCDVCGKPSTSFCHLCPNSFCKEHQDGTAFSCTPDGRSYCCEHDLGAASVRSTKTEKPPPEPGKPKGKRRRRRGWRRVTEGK
Casp6 inh: caspase-6 (human) enzyme inhibition. P55212. purified caspase-6, Z-VEID-R110 cleavage fluorescence. inhibition, % at 12.5 µM. hit rate 0.53% among 350,000. AID 686996;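 active = mean inhibition across replicates at least about 35%, with every replicate also reaching that limit, limit read from the data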;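 also: 0% = median of neutral control wells and 100% = no fluorescence left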
SIRT5 block: blocks human SIRT5 desuccinylation of peptide | hit rate 1.1% among 330,000 | Q9NXA8 | Purified SirT5, succinyl-peptide AMC, trypsin-coupled fluorescence | inhibition, % at 15 µM; in the data active = inhibition above about 15%
FGF22 binding: binders of recombinant human FGF22 by thermal shift | SYPRO orange fluorescence; percent of sucrose octasulfate shift, DMSO zero | activity (Tm shift, normalised), % at 9.99 µM | hit rate 1.5% among 340,000 | AID 651658;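 active = mean Tm shift, scaled 0 neutral to 100 positive control, at about 1.3% or above, every replicate too, limit read from the data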
UCH37 DUB inh: blocks the human deubiquitinase UCH37 | purified proteasome/UCH37, Ub-AMC cleavage fluorescence | inhibition, % (no concentration beside the values) | hit rate 0.33% among 330,000 | AID 588478;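 active = mean inhibition over replicate wells above about 20%, limit read from the data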;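 also: 0% = compound-free wells with enzyme and 100% = wells lacking proteasome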
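system = Proteasome-associated human UCH37 deubiquitinase | amount = 0.15 nM proteasome as dispensed | medium = pH 7.4 Tris-HCl (50 mM) with ovalbumin, ATP-MgCl2, DTT | incubation = 30 min preincubation with enzyme, 25 min cleavage at room temperature | detection = AMC fluorescence 355/460 nm | read-out basis = percent inhibition | controls = no-proteasome and no-compound wells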
Numbers without * were called inactive; . = no result given. Shown are actives, neighbours in structure and some others; about 2.6% of the full set was active somewhere.

SMILES	NSD2 inh	Casp6 inh	SIRT5 block	FGF22 binding	UCH37 DUB inh
CCOC(=O)C1CCN(c2cc(C)nc3ccc(OC)cc23)CC1	-0.6	-2.8	1.3	0.2	8.1
COc1ccccc1CNC(=O)C(NS(=O)(=O)c1cccc2nsnc12)C(C)C (stereo not drawn)	0.0	2.1	19.2*	-0.3	0.8
CN(CC(=O)Nc1ccccc1Cl)C(=O)COC(=O)c1ccc(-c2ccc(O)cc2)cc1	-1.2	1.9	-6.1	-0.1	-4.2
C[C@@H]1CN([C@H](C)CO)C(=O)Cc2cc(NC(=O)Cc3cn(C)c4ccccc34)ccc2O[C@H]1CN(C)S(=O)(=O)c1ccccc1	.	-0.7	2.7	-0.1	.
CC1CCC(N2CCNCC2)CC1 (stereo not drawn)	-0.5	-8.5	-2.7	43.7*	-0.8
COC(=O)c1cn(NC(=O)Cn2nc([N+](=O)[O-])c(Cl)c2C)c(=O)c2ccccc12	-6.4	-0.1	1.3	-0.1	2.9
CN(Cc1ccccc1)C(=O)c1ccc(NC(=O)Cc2cccc(NC(=O)C3CCN(C(=O)C4CCCCC4)CC3)c2)cc1	.	-2.6	16.1*	0.8	-1.0
C[C@H]1CN([C@@H](C)CO)C(=O)c2cc(-c3ccc(C#N)cc3)cnc2O[C@@H]1CN(C)Cc1cccnc1	.	-1.7	-4.0	-0.1	.
COc1ccc(S(=O)(=O)Nc2ccc3c(c2)C(=O)N([C@@H](C)CO)C[C@H](C)[C@H](CN(C)Cc2ccc(Oc4ccccc4)cc2)O3)cc1	.	2.4	38.5*	-0.7	.
O=C(Oc1cccc(-n2cnnn2)c1)c1ccccc1	-1.0	1.8	0.6	0.1	1.2
Nc1ncnc2c1ncn2C1OC(CO)C(O)C1O (stereo not drawn)	-0.8	-0.4	-1.2	43.5*	1.3
COc1ccc(S(=O)(=O)N(C)C[C@@H]2OCCCC[C@H](C)Oc3ccc(NS(=O)(=O)c4ccc(C)cc4)cc3C(=O)N([C@H](C)CO)C[C@@H]2C)cc1	.	1.0	23.9*	-0.6	.
Cc1ccc(C(C(=O)NC(C)(C)C)N(Cc2ccco2)C(=O)CCC(=O)Nc2ccccn2)cc1 (stereo not drawn)	5.8	0.7	-0.8	0.0	0.0
C[C@@H]1CN([C@@H](C)CO)C(=O)Cc2cc(NC(=O)Nc3ccc(F)cc3)ccc2O[C@H]1CN(C)Cc1ccc(C(=O)O)cc1	.	1.3	3.4	-0.2	.
C[C@@H]1CN([C@@H](C)CO)S(=O)(=O)c2ccc(C#CCN(C)C)cc2O[C@H]1CN(C)S(C)(=O)=O	.	0.8	-0.7	-0.1	.
Cc1cccc(NC(=O)c2cccc(C(=O)Nc3cccc(C)c3)c2)c1	-2.9	-0.5	-5.8	2.0*	-0.7
COc1ccc(C2CC2C(=NOC(=O)c2cccs2)c2ccccc2)cc1 (stereo not drawn)	.	.	.	.	6.1
COc1ccc2c(c1)CCC2=NOC(=O)c1ccccc1C	.	.	.	.	0.2
Cc1ccc(C(C(=O)NC(C)(C)C)N(C(=O)CCC(=O)Nc2ccccn2)c2ccccc2F)cc1 (stereo not drawn)	-0.9	4.3	19.1*	-0.2	-0.5
CC(C)c1cn([C@H]2C[C@@H]3O[C@H](CO)CC[C@@H]3O[C@@H]2CCc2ccc(C#CC3(O)CCCC3)cc2)nn1	.	0.6	3.9	-0.2	.
C[n+]1ccccc1C1CCCCC1=NNC(N)=S (stereo not drawn)	.	.	.	.	-2.5
Cc1noc(C)c1NC(=O)Nc1ccc2c(c1)C(=O)N([C@@H](C)CO)C[C@@H](C)[C@@H](CN(C)C(=O)Nc1ccc(F)cc1)OCCCC[C@@H](C)O2	.	2.6	-1.4	0.0	.
CCC1(CC)NC(=O)NC1=O	0.1	.	.	.	31.5*
Cc1ccc(S(=O)(=O)Nc2ccc3c(c2)C(=O)N([C@@H](C)CO)C[C@H](C)[C@H](CN(C)S(=O)(=O)c2ccc(F)cc2)OCCCC[C@@H](C)O3)cc1	.	2.1	17.6*	-0.6	.
Cc1ccc(S(=O)(=O)N(C)C[C@H]2OCc3ccccc3-c3c(n(C)c4ccccc34)C(=O)N([C@H](C)CO)C[C@H]2C)cc1	.	2.5	20.0*	-0.2	.
SMILES	NSD2 inh	Casp6 inh	SIRT5 block	FGF22 binding	UCH37 DUB inh
COc1cc(NS(=O)(=O)c2ccc(Nc3nc(-c4cccc([N+](=O)[O-])c4)cs3)cc2)nc(OC)n1	5.7	6.6	18.6*	0.4	5.8
CN(C(=O)c1ccc(NC(=O)Cc2cccc(NC(=O)C3CCN(C(=O)C4CCCCC4)CC3)c2)cc1)C1CC1	.	-1.8	.	-0.6	.
C[C@H](CO)N1C[C@H](C)[C@@H](CN(C)C(=O)C2CC2)Oc2cc(C#CC3CCCC3)ccc2S1(=O)=O	.	0.3	7.9	-0.1	.
CCCC[n+]1c(C)sc2cc(OC)ccc21	-0.6	-0.1	-4.0	0.1	-1.2
CN(Cc1ccccc1)C(=O)CN1C(=O)NC2(CCCc3sccc32)C1=O (stereo not drawn)	8.4	0.6	.	43.5*	.
O=[N+]([O-])c1cccc(/C=N/Nc2nc(N3CCOCC3)nc(N3CCOCC3)n2)c1	-4.5	-0.9	0.0	44.3*	.
COc1ccccc1N1CCN(CC(=O)Nc2ccc3c(c2)OCCO3)CC1	0.0	-1.2	31.3*	0.4	0.3
CCCCc1c(-c2cccc(F)c2)ncn1CCc1ccccc1OC	.	-0.2	-3.1	-0.3	.
CC(=O)c1ccc(Nc2c(C)n(C)n(-c3ccccc3)c2=O)cc1	2.0	-3.8	8.1	0.1	8.0
O=C(O)c1ccc2c(c1)ncn2C1CCCC1	-0.5	1.6	20.7*	0.3	2.6
CN(C)N1C(N)=C(C#N)C(c2ccccc2)C2=C1CCCC2=O (stereo not drawn)	-0.1	-0.9	-0.1	43.4*	7.3
COc1ccccc1CNC(=O)C(C)Oc1ccccc1 (stereo not drawn)	-5.4	-1.0	-0.8	-0.1	4.1
O=S1(=O)CCC(=NNc2ccc(F)cc2)c2ccsc21	.	.	.	.	6.1
COc1ccc(S(=O)(=O)Nc2ccc3c(c2)C(=O)N([C@@H](C)CO)C[C@@H](C)[C@H](CN(C)Cc2ccc(-c4ccccc4)cc2)O3)cc1	.	0.5	20.9*	-0.3	.
Cc1cc(C)c2c(CN3CCCC3)cc(=O)oc2c1	.	0.5	-1.0	-0.2	.
Cc1cc(C)n(C(=O)c2ccccc2[N+](=O)[O-])n1	-3.5	0.4	2.6	-0.1	3.0
CC(=O)N(C)C[C@@H]1Oc2cc(-c3ccc(F)cc3)ccc2S(=O)(=O)N([C@@H](C)CO)C[C@H]1C	.	-2.0	-3.1	-0.7	.
O=C(Cc1ccc([N+](=O)[O-])cc1)c1c(O)cc(O)cc1O	28.7	41.2*	-0.2	1.1	2.7
CN(CC(=O)Nc1cccc(Cl)c1)S(=O)(=O)c1ccc2c(c1)n(C)c(=O)c(=O)n2C	4.8	-0.2	32.8*	-0.5	0.1
C[C@H](NC(=O)C[C@@H]1CC[C@H]2[C@@H](COC[C@@H](O)CN2Cc2ccc(C(F)(F)F)cc2)O1)c1ccccc1	.	-0.6	16.6*	0.2	.
CNC(=O)CSc1nc2cccnc2n1C1CCCCC1	0.7	-0.8	-3.1	0.5	2.9
COc1ccccc1-c1cccc(-c2nc(C(=O)N3CCCCC3)cc3c2[C@H](CCO)N([S@@](=O)C(C)(C)C)C3)c1	.	0.6	1.9	-0.2	.
